Screening results: PubChem, The Scripps Research Institute Molecular Screening Center
HCV core dimer = HCV core protein dimerization inhibition; inhibition, % at 5 µM; hit rate 0.33% among 300,000; TR-FRET GST/Flag-core106 dimerization, 1536-well;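 active = inhibition above the mean of all tested compounds plus 3 SD, set per screening campaign, cut at about 45% in these data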
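Assay system – GST-tagged and Flag-tagged HCV core protein residues 1-106 · Quantity – core106 proteins, GST 13.5 nM and Flag 17 nM · Benchmarks – unlabelled core106 and no-GST-core106 wells · Read-out basis – percent inhibition of core106 dimerization signal · Detection – time-resolved FRET, ex 340 nm, em 617 and 671 nm · Schedule – 4 h at 22.5 °C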
NS3 helicase inh = blocks Hepatitis C virus NS3 helicase unwinding; hit rate 0.56% among 290,000; inhibition, % at 10.9 µM; NS3 helicase DNA unwinding, Cy5 molecular beacon fluorescence;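 active = inhibition above the mean of all tested compounds plus 3 SD, set per campaign, cut at about 35% in these data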
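System: HCV NS3 helicase fragment; control set: DMSO and thioflavine S; technique: Cy5 fluorescence at 0 and 60 min, beacon hairpin quenching; reagent: beacon DNA duplex substrate plus ATP; replicates: singlicate; schedule: 1 h reaction at 25 °C, ATP-initiated; medium: MOPS buffer pH 6.5 with MgCl2, DTT, Tween20, BSA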
TAAR1 agonist = human TAAR1 agonism; Q96RJ0; CHO RD-HGA16 TAAR1, Fluo-8 calcium fluorescence; vehicle wells 0%, saturating PEA agonist 100%; activation, % at 3 µM; hit rate 0.99% among 360,000; AID 624467;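 active = activation above the mean activation of all test compounds in the run plus 3 SD, cut at about 38% in these data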
Target sequence (Q96RJ0 whole entry, looked up): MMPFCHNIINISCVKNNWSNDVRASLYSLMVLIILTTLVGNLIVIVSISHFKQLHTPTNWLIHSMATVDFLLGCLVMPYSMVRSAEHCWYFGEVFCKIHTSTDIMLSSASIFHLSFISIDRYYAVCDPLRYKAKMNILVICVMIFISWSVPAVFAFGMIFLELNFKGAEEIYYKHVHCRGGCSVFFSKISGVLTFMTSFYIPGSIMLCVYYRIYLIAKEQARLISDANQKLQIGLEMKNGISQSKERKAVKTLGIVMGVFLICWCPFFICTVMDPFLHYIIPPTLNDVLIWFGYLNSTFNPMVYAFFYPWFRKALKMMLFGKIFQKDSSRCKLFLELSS
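Test system: RD-HGA16 (CHO) cells co-expressing Gα16 and hTAAR1 / Benchmarks: DMSO vehicle as 0%, PEA at EC100 as 100% / Repeats: no replicates (n 1) / Measure: % activation from peak over basal fluorescence ratio, DMSO-to-PEA scaled / Timing: 17-24 h plating, Fluo-8 75 min 37 °C, 30 min RT / Technique: kinetic Fluo-8 calcium fluorescence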
rCAG RNA binder = r(CAG) repeat RNA binding | AID 651821 | inhibition, % at 3 µM | hit rate 1.3% among 370,000 | TO-PRO-1 dye displacement fluorescence;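 active = inhibition above the plate cutoff, the mean of all test compounds on that plate plus 3 SD, cut at about 35% in these data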;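 also: higher means more dye released from RNA so lower well fluorescence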
TAAR1 antag = human TAAR1 antagonism; Q96RJ0; CHO RD-HGA16 TAAR1, Fluo-8 calcium fluorescence, antagonist; inhibition, % at 3 µM; hit rate 1.5% among 360,000;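 active = inhibition above a per-plate cutoff, the mean inhibition of test compounds on that plate plus 3 SD, cut at about 49% in these data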
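Material: RD-HGA16 CHO cells with stable hTAAR1 and Gα16; Dosing: single nominal final test compound concentration of 3 µM; Schedule: seeding 17-24 h prior, 75-min 37 °C, 30-min RT dye loading; Detection: kinetic Fluo-8 calcium fluorescence measurement; Measure: % inhibition from peak post-agonist over basal fluorescence ratio; Benchmarks: vehicle and agonist controls.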
A number is an active result. In the library only some 3.7% were active in any assay of this set; here they are far more common.

For Cc1cc(Cl)c(OCCCNCc2ccccc2)c(Br)c1 the results were HCV core dimer inactive, NS3 helicase inh inactive, TAAR1 agonist 44.4, rCAG RNA binder inactive and TAAR1 antag inactive.
COc1ccc(/C=N/NC(=O)c2nc(Cl)c(Cl)c(N)c2Cl)cc1COc1ccccc1F was read as HCV core dimer 57, NS3 helicase inh inactive, TAAR1 agonist inactive, rCAG RNA binder inactive and TAAR1 antag inactive.
For CCCC(=O)Nc1cccc(-c2nc3ccccc3o2)c1 the results were HCV core dimer inactive, NS3 helicase inh inactive, TAAR1 agonist inactive, rCAG RNA binder inactive and TAAR1 antag inactive.
For N=C1/C(=C/c2cccn2Cc2ccc(F)cc2)C(=O)N=C2SC=CN12 the results were HCV core dimer inactive, NS3 helicase inh inactive, TAAR1 agonist inactive, rCAG RNA binder inactive and TAAR1 antag inactive.
Screening O=C(COc1ccccc1)Nc1cccc(-c2nc3ccccc3[nH]2)c1 returned HCV core dimer inactive, NS3 helicase inh inactive, TAAR1 agonist inactive, rCAG RNA binder inactive and TAAR1 antag 48.9.
For Cc1ccsc1/C=N/NC(=O)c1nnn(-c2nonc2N)c1CN(C)c1ccccc1 the results were HCV core dimer inactive, NS3 helicase inh inactive, TAAR1 agonist inactive, rCAG RNA binder inactive and TAAR1 antag 48.9.
For COC(=O)/C=c1/s/c(=C(/C#N)C(=O)N2CCCCC2)n(-c2ccccc2)c1=O the results were HCV core dimer inactive, NS3 helicase inh inactive, TAAR1 agonist inactive, rCAG RNA binder inactive and TAAR1 antag inactive.
Screening COC(=O)[C@]12CCCCC=C1N(Cc1ccc(OC)cc1)C(=O)[C@@H]2CC(=O)NCC1CCCCC1 returned rCAG RNA binder inactive.
Screening CCCCCCCCOC(=O)c1c(CSC(=N)N)n(C)c2cc(Br)c(OC(C)=O)cc12 returned HCV core dimer inactive, NS3 helicase inh inactive, TAAR1 agonist 89.9, rCAG RNA binder inactive and TAAR1 antag inactive.
For COc1cc(C2(c3ccc(O)c(OC)c3)C(=O)Nc3c(C)cc(Br)cc32)ccc1O the results were HCV core dimer inactive, TAAR1 agonist inactive, rCAG RNA binder inactive and TAAR1 antag 51.
`Oc1ccc(C=Nc2ccc3ncccc3c2)c(O)c1` gave HCV core dimer 62.7 and NS3 helicase inh inactive.
Screening C/C=C\C=C\C(=O)N1CC2(CC(c3cccc(NC(=O)COc4ccc(Cl)cc4)c3)=NO2)C[C@H]1C(N)=O (stereo partly drawn) returned HCV core dimer 47, TAAR1 agonist inactive, rCAG RNA binder inactive and TAAR1 antag inactive.
For CCCCn1c(N)c(Br)c(=O)[nH]c1=O the results were HCV core dimer inactive, NS3 helicase inh inactive, TAAR1 agonist inactive, rCAG RNA binder inactive and TAAR1 antag inactive.
C=CCN1[C@H](C#N)[C@@H](c2ccc(C#Cc3ccccc3OC)cc2)[C@H]1CO was read as rCAG RNA binder inactive.
COc1ccc2sc(N(CCCN(C)C)C(=O)c3ccc(S(=O)(=O)N(C)Cc4ccccc4)cc3)nc2c1 was read as HCV core dimer inactive, TAAR1 agonist 43.1, rCAG RNA binder inactive and TAAR1 antag inactive.
Screening CCc1nc(SCCO)c2oc3ccccc3c2n1 returned HCV core dimer inactive, NS3 helicase inh inactive, TAAR1 agonist inactive, rCAG RNA binder inactive and TAAR1 antag inactive.
For Cc1cc(NCCc2ccccc2F)n2ncnc2n1 the results were HCV core dimer inactive, NS3 helicase inh inactive, TAAR1 agonist 37.6, rCAG RNA binder inactive and TAAR1 antag inactive.
CN(Cc1ccco1)S(=O)(=O)c1ccc2c(c1)CCN2C(=O)CC(C)(C)C was read as rCAG RNA binder inactive.
For COc1ccc2oc(C(=O)Nc3ccc(N4CCOCC4)cc3)c(C)c2c1 the results were HCV core dimer 86, TAAR1 agonist inactive, rCAG RNA binder inactive and TAAR1 antag inactive.
CC(C)c1ccc(OC[C@@H](O)CN2CCC(C(O)(c3ccccc3)c3ccccc3)CC2)cc1 was read as rCAG RNA binder inactive.
Screening COc1ccc(C(=O)NCC2CCN(C(=O)C(=O)c3cc4ccccc4o3)CC2)c(OC)c1 returned TAAR1 agonist inactive, rCAG RNA binder inactive and TAAR1 antag inactive.
COC(=O)[C@]12CCCCC=C1N(CCc1ccc(OC)c(OC)c1)C(=O)[C@H](CC(=O)N1CCSCC1)C2 was read as TAAR1 agonist inactive, rCAG RNA binder inactive and TAAR1 antag 60.6.
